The values below come from ChEMBL document CHEMBL1138193, “Synthesis and biological activity of 7-phenyl-6,9-dihydro-3H-pyrrolo[3,2-f]quinolin-9-ones: a new class of antimitotic agents devoid of aromatase activity” (J Med Chem, 2006).

Calls of active or inactive are those of the source. The rule behind the calls is not given here.

The subject of data set [1] is BNL. Nature of the data set: Cytotoxicity against mouse BNL cells by MTT assay. The data set is classed as functional, cell-based. The method, boiled down:
(§1)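 MTT colorimetric proliferation assay on human and murine tumour cell lines. Compounds tested over 50 to 0.1 µM; IC50 calculated from the concentration response.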
A general note: Tetrazolium dyes change colour on reduction, which living cells bring about.

For data set [2], the target named is T1, Aromatase (Homo sapiens, UniProt P11511).
T1 sequence (P11511 whole entry): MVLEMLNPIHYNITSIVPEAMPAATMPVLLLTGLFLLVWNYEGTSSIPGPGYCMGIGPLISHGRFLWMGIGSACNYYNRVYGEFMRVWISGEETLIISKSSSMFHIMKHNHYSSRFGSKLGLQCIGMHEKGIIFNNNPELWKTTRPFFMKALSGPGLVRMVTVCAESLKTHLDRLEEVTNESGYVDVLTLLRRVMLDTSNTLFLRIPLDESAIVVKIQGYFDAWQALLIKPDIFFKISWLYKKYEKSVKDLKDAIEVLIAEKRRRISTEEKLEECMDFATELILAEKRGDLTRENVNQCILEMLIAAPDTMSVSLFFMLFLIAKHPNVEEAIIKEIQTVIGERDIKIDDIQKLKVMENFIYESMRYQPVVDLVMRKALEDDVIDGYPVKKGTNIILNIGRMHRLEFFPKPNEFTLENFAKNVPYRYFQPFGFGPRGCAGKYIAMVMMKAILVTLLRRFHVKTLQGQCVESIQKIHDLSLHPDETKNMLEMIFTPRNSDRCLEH
Nature of the data set: Inhibition of aromatase activity in H295R cells at 15 uM. The data set is classed as cell-based. The method, boiled down: (§2)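 H295R cells cultured 24 h in DMEM-F12 with or without forskolin (25 µM). Compound (5, 10 or 15 µM) added 1 h before [1β-³H]androstenedione substrate (0.5 µM), then 2 h further exposure. Modified tritiated water release read-out as pmol ³H₂O/h/mg protein. Letrozole reference. Mean ± SEM of three experiments in triplicate.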

For data set [3], the system named is HepG2. Nature of the data set: Cytotoxicity against human HepG2 cells by MTT assay. The data set is classed as functional, cell-based. The method, boiled down: as §1
The next data set concerns MCF7. Nature of the data set: Cytotoxicity against human MCF7 cells by MTT assay. The class given is functional, cell-based. The method, boiled down:
as §1

In data set [4] the target is T2, Tubulin (Homo sapiens) (UniProt P68371+Q9H4B7+P0DPH7+P68366+Q13509+Q71U36+P04350+Q3ZCM7+P07437+P68363+Q9BQE3+Q6PEY2+Q13885+Q9BVA1+Q9BUF5). Nature of the data set: Inhibition of tubulin polymerization at 5 uM. The data set is classed as protein-complex assay. The method, boiled down:
(§3)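 Fluorimetric microtubule polymerization kit using purified tubulin. Compound at 5, 2.5, 1.25 and 0.625 µM; fluorescence (ex 355/em 450 nm) read every minute for 60 min. Taxol and vincristine (3 µM) as references.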

Another data set concerns A549. Nature of the data set: Cytotoxicity against human A549 cells by MTT assay. The data set is classed as functional, cell-based.
Data set [5] has as its target T2, Tubulin (Homo sapiens). Nature of the data set: Inhibition of tubulin polymerization at 2.5 uM. The class given is protein-complex assay. The method, boiled down:
as §3

Data set [6] concerns BNL. Nature of the data set: Cytotoxicity against BNL 1ME A.7R.1 cells subcutaneously implanted in BALB/c mouse at 40 mg/kg, ip. The class given is functional. The following applies: route intraperitoneal. Summed up: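 Male Balb/c mice implanted subcutaneously in the dorsal region with 10⁷ syngenic hepatocarcinoma cells. From day 2, daily intraperitoneal dosing at 40 mg/kg, with saline and vehicle control groups (n = 8-12 per group). Tumour measured daily by calipers over 10 days; volume = A × B²/2. Means ± SE.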

In data set [7] the test system is OVCAR-3. Nature of the data set: Cytotoxicity against human Ovcar3 cells by MTT assay. The class given is functional, cell-based. The method, boiled down: as §1
In data set [8] the test system is HepG2. Nature of the data set: Cell cycle arrest at G2/M phase in HepG2 cells at 5-10 uM. The data set is classed as functional, Homo sapiens.
The test system of the next data set is PT-45. Nature of the data set: Cytotoxicity against human PT45 cells by MTT assay. The data set is classed as functional, cell-based. The method, boiled down: as §1
Another data set deals with HT-29. Nature of the data set: Cytotoxicity against human HT29 cells by MTT assay. The class given is functional, cell-based. Summed up: as §1
The next data set has as its system NCI-H295R. Nature of the data set: Cytotoxicity against human H295R cells by MTT assay. The data set is classed as functional, cell-based. The method, boiled down: as §1
In the next data set the test system is ARO. Nature of the data set: Cytotoxicity against human Aro cells by MTT assay. The class given is functional, cell-based. The method, boiled down:
as §1

The subject of another data set is 4T1. Nature of the data set: Cytotoxicity against mouse 4T1 cells by MTT assay. The class given is functional, cell-based. Summed up: as §1
Data set [9] deals with T1, Aromatase. Nature of the data set: Inhibition of aromatase activity in H295R cells at 5 uM. The class given is cell-based. The method, boiled down:
as §2

In the next data set the test system is HeLa. Nature of the data set: Cytotoxicity against human HeLa cells by MTT assay. The data set is classed as functional, cell-based. The method, boiled down:
as §1

The target of data set [10] is T1, Aromatase. Nature of the data set: Inhibition of aromatase activity in H295R cells at 10 uM. The class given is cell-based. The method, boiled down: as §2
Data set [11] has as its target T2, Tubulin (Homo sapiens). Nature of the data set: Microtubule disassembly in Ovcar3 cells at 5 uM. The data set is classed as functional, cell-based. The following applies: OVCAR-3. Summed up: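 Ovcar-3 cells exposed 18 h to 5 µM (drug-free and vincristine 5 µM controls), fixed, stained with anti-β-tubulin antibody, and microtubule distribution examined by fluorescence microscopy.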

Data set [12] concerns OVCAR-3. Nature of the data set: Cell cycle arrest at G2/M phase in Ovcar3 cells at 5-10 uM. The class given is functional, Homo sapiens.

Turning to `O=c1cc(-c2ccccc2)[nH]c2ccc3[nH]ccc3c12`, the IC50 in the data set with BNL [1] came out at 3000 nM; with HepG2 [3] it was 8 µM; with MCF7, 800 nM; in the data set on A549 it was 1000 nM; in the data set on OVCAR-3 [7], 6 µM; in the data set with PT-45, 500 nM. In addition, the IC50 in the data set with HT-29 was 2000 nM; in the data set with NCI-H295R it was 400 nM; in the data set on ARO it was 700 nM; in the data set on 4T1, 2000 nM; in the data set with HeLa, 700 nM. Moreover, the Activity entry on Aromatase [2] is “Not Active”; at Tubulin (Homo sapiens) [4], “Dose-dependent effect”; on Tubulin (Homo sapiens) [5] it was “Dose-dependent effect”; in the data set on BNL [6] it was 83.2%; in the data set with HepG2 [8] it was 47.7%; at Aromatase [9], “Not Active”. The Activity entry at Aromatase [10] is reported as “Not Active”; with OVCAR-3 [12], 62%. At Tubulin (Homo sapiens) [11], the outcome was Active.

In general, IC50 refers to the concentration that inhibits the measured activity by half. A lower IC50 goes with greater potency.
